Legend:
L1210 = assay: Concentration required to inhibit proliferation of cultured lymphoid leukemia L1210 cells to 50% growth over 48 hours; type: functional, cell-based; settings: Mus musculus, L1210, 48 h
Procedure, shortened: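 Cultured lymphoid leukemia L1210 cells were exposed to agent for 48 h. IC50 is the micromolar concentration that holds proliferation to 50% growth.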

P388 [1] = assay: Compound was evaluated for antitumor activity against mice implanted with lymphatic leukemia P388 cells (10e6 tumor cells) after intraperitoneal administration of 200 mg/kg per injection (1-5 days); type: functional; settings: Mus musculus, P388, ip
Procedure, shortened: (§1)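 Mice implanted ip with 10⁶ lymphocytic leukemia P388 cells; drug given ip on days 1-5. Read-out is % increase in life span (% ILS) versus untreated controls, reported at the highest nontoxic dose tested.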

[2] = Compound's concentration required to inhibit proliferation of cultured KB cells to 50% growth during 48 hours.; type: functional, cell-based; settings: Homo sapiens
P388 [3] = assay: Compound was evaluated for antitumor activity against mice implanted with lymphatic leukemia P388 cells (10e6 tumor cells) after intraperitoneal administration of 200 mg/kg per injection; type: functional; settings: Mus musculus, P388, ip
P388 [4] = assay: Compound was evaluated for antitumor activity against mice implanted with lymphatic leukemia P388 cells (10e6 tumor cells) after intraperitoneal administration of 100 mg/kg per injection (1-5 days); type: functional; settings: Mus musculus, P388, ip; procedure, shortened: as §1
P388 [5] = assay: Compound was evaluated for antitumor activity against mice implanted with lymphatic leukemia P388 cells (10e6 tumor cells) after intraperitoneal administration of 50 mg/kg per injection (1-5 days); type: functional; settings: Mus musculus, P388, ip; procedure, shortened: as §1

Compound	IC50 (L1210)	ILS at 200 mg/kg (P388 [1])	further results
CCOC(=O)Nc1cc(NC(C)C(O)c2ccc3c(c2)OCO3)c([N+](=O)[O-])c(N)n1 (stereo not given)	21 µM		
CCOC(=O)Nc1cc(NC(C)C(=O)Cc2ccccc2)c([N+](=O)[O-])c(N)n1 (stereo not given)	10 µM	10%	
CCOC(=O)Nc1cc(N)c([N+](=O)[O-])c(N)n1			IC50 [2]: 48 µM; ILS at 200 mg/kg (P388 [3]): 0%
CCOC(=O)Nc1cc(NC(CC)C(O)c2ccccc2)c([N+](=O)[O-])c(N)n1 (stereo not given)	22 µM		
CCCCC(Nc1cc(NC(=O)OCC)nc(N)c1[N+](=O)[O-])C(C)=O (stereo not given)	31 µM		
CCOC(=O)Nc1cc(NC(C)C(=O)c2ccc(O)cc2)c([N+](=O)[O-])c(N)n1 (stereo not given)	1.2 µM		ILS at 100 mg/kg (P388 [4]): 71%
CCOC(=O)Nc1cc(N[C@H](C)[C@@H](O)c2ccc(O)cc2)c([N+](=O)[O-])c(N)n1	23 µM	0%	
CCOC(=O)Nc1cc(N[C@@H](C)[C@H](O)c2ccccc2)c(N)c(N)n1	1.3 µM		ILS at 50 mg/kg (P388 [5]): 36%
CCOC(=O)Nc1cc(N[C@@H](C)[C@H](O)c2ccccc2)c([N+](=O)[O-])c(N)n1	7.8 µM	53%	
COc1ccc(/C(=N/O)C(C)N)cc1 (stereo not given)	> 100 µM		
CCOC(=O)Nc1cc(N[C@H](C)[C@@H](O)c2ccccc2)c([N+](=O)[O-])c(N)n1	31 µM	0%	
CCCCC(O)C(C)Nc1cc(NC(=O)OCC)nc(N)c1N (stereo not given)	18 µM	10%	
CCOC(=O)Nc1cc(N[C@H](C)[C@@H](O)c2ccc(O)cc2)c(N)c(N)n1	51 µM	0%	
CCOC(=O)Nc1cc(NC(C)C(=O)c2ccc3c(c2)OCO3)c([N+](=O)[O-])c(N)n1 (stereo not given)	69 µM		
CCOC(=O)Nc1cc(N[C@H](C)C(=O)c2ccccc2)c([N+](=O)[O-])c(N)n1	24 µM	0%	
CCCCC(O)C(C)Nc1cc(NC(=O)OCC)nc(N)c1[N+](=O)[O-] (stereo not given)	55 µM		
CCOC(=O)Nc1cc(NC(C)C(O)c2ccc(O)cc2)c([N+](=O)[O-])c(N)n1 (stereo not given)	12 µM		
CCOC(=O)Nc1cc(NCCc2ccccc2)c(N)c(N)n1			IC50 [2]: 75 µM
CCCCC(Nc1cc(NC(=O)OCC)nc(N)c1[N+](=O)[O-])C(C)O (stereo not given)	56 µM		
CCCCC(=O)C(C)Nc1cc(NC(=O)OCC)nc(N)c1[N+](=O)[O-] (stereo not given)	54 µM		

Source: ChEMBL document CHEMBL1126221, “Antimitotic agents: structure-activity studies with some pyridine derivatives” (J Med Chem, 1992)
